In ChEMBL document CHEMBL1138667, “Phenylguanidines as selective nonpeptide melanocortin-5 receptor antagonists” (J Med Chem, 2004):

Experiments:
[1] = target: T1, Melanocyte-stimulating hormone receptor (Homo sapiens, UniProt Q01726); experiment: Binding affinity for human melanocortin 1 receptor
Procedure, shortened: (§1)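 Human MC1, MC3 or MC4 receptor expressed in HEK293 cells. Membranes bearing each receptor were used in a competitive binding assay measuring inhibition of [125I]NDP-MSH binding, with inhibition curves generated.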
Target sequence in this assay (Q01726 whole entry): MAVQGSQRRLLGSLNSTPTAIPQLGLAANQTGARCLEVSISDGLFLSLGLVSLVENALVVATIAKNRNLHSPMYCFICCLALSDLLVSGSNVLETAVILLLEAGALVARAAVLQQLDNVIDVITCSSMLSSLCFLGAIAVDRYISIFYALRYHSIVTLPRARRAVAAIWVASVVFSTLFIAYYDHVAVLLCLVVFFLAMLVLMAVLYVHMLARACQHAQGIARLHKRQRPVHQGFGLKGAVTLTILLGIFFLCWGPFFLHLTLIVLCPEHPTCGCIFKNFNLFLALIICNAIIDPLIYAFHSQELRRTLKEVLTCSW

[2] = target: T2, Melanocortin receptor 5 (Homo sapiens, UniProt P33032); experiment: Inhibition of human Melanocortin 5 receptor
[3] = target: Melanocortin receptor 3 (Homo sapiens, UniProt P41968); experiment: Binding affinity for human melanocortin 3 receptor; procedure, shortened: as §1
[4] = target: T3, Melanocortin receptor 4 (Homo sapiens, UniProt P32245); experiment: Binding affinity for human melanocortin 4 receptor; procedure, shortened: as §1
[5] = target: T2, Melanocortin receptor 5; experiment: Inhibition of [125I]NDP-MSH binding to human Melanocortin 5 receptor expressed in HEK293 cells; type: cell-based
Procedure, shortened: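 Competitive binding on membranes from HEK293 cells stably expressing human MC5 receptor, with [125I]NDP-MSH as the radioligand. Inhibition of radioligand binding was measured and Ki derived from more than 3 determinations.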

[6] = target: T1, Melanocyte-stimulating hormone receptor; experiment: Percentage inhibition of human melanocortin 1 receptor at 10 uM
Target sequence in this assay (Q01726 whole entry, looked up): as the sequence (Q01726 whole entry) above

[7] = target: T3, Melanocortin receptor 4; experiment: Intrinsic activity as percentage of maximal melanocortin receptor 4 related cAMP production relative to alpha-MSH; type: functional

T3 sequence (P32245 whole entry): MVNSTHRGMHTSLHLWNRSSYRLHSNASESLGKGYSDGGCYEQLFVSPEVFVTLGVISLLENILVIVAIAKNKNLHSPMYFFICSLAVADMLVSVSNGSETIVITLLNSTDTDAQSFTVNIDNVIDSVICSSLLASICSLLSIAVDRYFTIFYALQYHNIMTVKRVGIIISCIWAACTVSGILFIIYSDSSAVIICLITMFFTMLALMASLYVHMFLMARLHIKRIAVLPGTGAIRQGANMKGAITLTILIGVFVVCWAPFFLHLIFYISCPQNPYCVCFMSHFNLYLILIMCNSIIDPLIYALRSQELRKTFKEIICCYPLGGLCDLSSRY
T2 sequence (P33032 whole entry): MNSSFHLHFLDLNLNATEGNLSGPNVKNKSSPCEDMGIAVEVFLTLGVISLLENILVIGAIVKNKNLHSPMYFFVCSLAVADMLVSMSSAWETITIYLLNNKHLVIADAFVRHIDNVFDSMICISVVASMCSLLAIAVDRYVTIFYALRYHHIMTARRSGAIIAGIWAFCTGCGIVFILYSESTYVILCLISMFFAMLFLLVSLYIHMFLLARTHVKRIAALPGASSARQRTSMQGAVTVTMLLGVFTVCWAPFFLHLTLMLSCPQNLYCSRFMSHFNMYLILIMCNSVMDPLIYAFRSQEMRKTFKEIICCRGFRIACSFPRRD
Sequence of Melanocortin receptor 3 (P41968 whole entry): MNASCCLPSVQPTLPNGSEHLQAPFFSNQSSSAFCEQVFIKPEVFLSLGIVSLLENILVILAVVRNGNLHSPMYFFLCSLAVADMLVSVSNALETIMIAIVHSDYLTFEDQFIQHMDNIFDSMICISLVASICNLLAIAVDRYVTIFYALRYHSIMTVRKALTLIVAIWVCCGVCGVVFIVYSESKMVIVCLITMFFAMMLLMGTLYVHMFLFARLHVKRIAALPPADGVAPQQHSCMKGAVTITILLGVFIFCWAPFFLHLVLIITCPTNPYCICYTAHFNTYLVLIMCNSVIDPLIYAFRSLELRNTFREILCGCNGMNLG

Row | Compound | IC50 [2] | Ki [3] | Ki [4] | Ki [5] | other results
1 | O=C(NCCc1ccc(Cl)cc1Cl)c1ccc(NC(=NC2CCCCC2)N2CCNCC2)cc1 | 460 nM | 2200 nM | 650 nM | 18 nM | Ki [1]: 400 nM
2 | CNC1CCN(/C(=N/c2ccc(C(=O)NCCc3ccc(Cl)cc3Cl)cc2)NC2CCCCC2)C1 (stereo not given) | 630 nM | 2300 nM | 1400 nM | 36 nM | inhibition [6]: 27%; IA [7]: 36%
3 | CC1CN(C(=NC2CCCCC2)Nc2ccc(C(=O)NCCc3ccc(Cl)cc3Cl)cc2)CC(C)N1 (stereo not given) | 89 nM | 3900 nM | 590 nM | 11 nM | –
4 | O=C1CN(C(=NC2CCCCC2)Nc2ccc(C(=O)NCCc3ccc(Cl)cc3Cl)cc2)CCN1 | – | – | – | 560 nM | –
5 | O=C(NCCc1ccc(Cl)cc1Cl)c1ccc(NC(=NC2CCCCC2)N2CCC(N3CCCC3)CC2)cc1 | – | – | – | 77 nM | –
6 | CCCN(CCC)/C(=N/c1ccc(C(=O)NCCc2ccc(Cl)cc2Cl)cc1)NC1CCCCC1 | – | – | – | 360 nM | –
7 | O=C(NCCc1ccc(Cl)cc1Cl)c1ccc(N/C(=N\C2CCNC2)NC2CCCCC2)cc1 (stereo not given) | 530 nM | 2500 nM | 1500 nM | 26 nM | Ki [1]: 1900 nM
8 | CC1CC(C)CN(C(=NC2CCCCC2)Nc2ccc(C(=O)NCCc3ccc(Cl)cc3Cl)cc2)C1 (stereo not given) | – | – | – | 144 nM | –
9 | C[C@H]1CN(/C(=N/c2ccc(C(=O)NCCc3ccc(Cl)cc3Cl)cc2)NC2CCCCC2)CCN1 | 380 nM | 2800 nM | 580 nM | 21 nM | inhibition [6]: 29%; IA [7]: 65%
10 | CN(/C(=N/c1ccc(C(=O)NCCc2ccc(Cl)cc2Cl)cc1)NC1CCCCC1)C1CCCCC1 | – | – | – | 91 nM | –
11 | C[C@@H]1CN[C@@H](C)CN1/C(=N/c1ccc(C(=O)NCCc2ccc(Cl)cc2Cl)cc1)NC1CCCCC1 | 380 nM | 2800 nM | 840 nM | 5.9 nM | Ki [1]: 360 nM
12 | O=C(NCCc1ccc(Cl)cc1Cl)c1ccc(NC(=NC2CCCCC2)N2CCN(Cc3ccccc3)CC2)cc1 | – | – | – | 44 nM | –
13 | O=C(NCCc1ccc(Cl)cc1Cl)c1ccc(NC(=NC2CCCCC2)N2CCN(c3ncccn3)CC2)cc1 | – | – | – | 305 nM | –
14 | C[C@@H]1CN(C(=NC2CCCCC2)Nc2ccc(C(=O)NCCc3ccc(Cl)cc3Cl)cc2)CCN1 | 70 nM | 3500 nM | 840 nM | 2.1 nM | –
15 | O=C(NCCc1ccc(Cl)cc1Cl)c1ccc(N/C(=N/C2CCCCC2)N2CCNCC2)cc1 | – | – | – | – | IA [7]: 28%
16 | Cc1ccc(C)c(N2CCN(C(=NC3CCCCC3)Nc3ccc(C(=O)NCCc4ccc(Cl)cc4Cl)cc3)CC2)c1 | – | – | – | 1760 nM | –
17 | CC1CN(/C(=N/c2ccc(C(=O)NCCc3ccc(Cl)cc3Cl)cc2)NC2CCCCC2)CC(C)N1 (stereo not given) | – | – | – | – | inhibition [6]: 23%; IA [7]: 76%
18 | CC(C)(N)C/N=C(\Nc1ccc(C(=O)NCCc2ccc(Cl)cc2Cl)cc1)NC1CCCCC1 | 530 nM | 2400 nM | 1300 nM | 5.3 nM | inhibition [6]: 27%; IA [7]: 45%
19 | CC1C(=O)NCCN1C(=NC1CCCCC1)Nc1ccc(C(=O)NCCc2ccc(Cl)cc2Cl)cc1 (stereo not given) | – | – | – | 1050 nM | –
20 | O=C(NCCc1ccc(Cl)cc1Cl)c1ccc(NC(=NC2CCCCC2)N2CCN(c3ccccc3)CC2)cc1 | – | – | – | 290 nM | –
21 | O=C(NCCc1ccc(Cl)cc1Cl)c1ccc(NC(=NC2CCCCC2)NCc2cc(F)cc(F)c2)cc1 | – | – | – | 70 nM | –
22 | NC1CCN(C(=NC2CCCCC2)Nc2ccc(C(=O)NCCc3ccc(Cl)cc3Cl)cc2)CC1 | – | – | – | 230 nM | –
23 | C[C@@H]1CN(/C(=N/c2ccc(C(=O)NCCc3ccc(Cl)cc3Cl)cc2)NC2CCCCC2)CCN1 | – | – | – | – | inhibition [6]: 25%; IA [7]: 37%
24 | CN1CCN(/C(=N/c2ccc(C(=O)NCCc3ccc(Cl)cc3Cl)cc2)NC2CCCCC2)CC1 | – | – | – | 50 nM | –
25 | CC1CN(C(=NC2CCCCC2)Nc2ccc(C(=O)NCCc3ccc(Cl)cc3Cl)cc2)CC(C)O1 (stereo not given) | – | – | – | 350 nM | –
